Reference: ChEMBL document CHEMBL4270555, “Synthesis and biological evaluation of magnolol derivatives as melatonergic receptor agonists with potential use in depression” (Eur J Med Chem, 2018)
Calls of active or inactive are those of the source. The calls are words filed in the database; no cut-off is given here.

Legend:
Mus musculus [1] = assay: Increase in 3,4-dihydroxyphenylacetic acid level in Kunming mouse hypothalamus at 40 mg/kg, po treated for 7 days by HPLC-ECD analysis; format: functional, organism-based
How it was run: (§1)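 Male Kunming mice (18–20 g) given vehicle or 40 mg/kg for 7 days, then killed by cervical dislocation. Frontal cortex, hippocampus, striatum, hypothalamus and thalamus dissected on ice, homogenized in ice-cold 0.2 M perchloric acid with 0.1 mM EDTA, centrifuged 15,000 rpm, 20 min, 4 °C. Supernatant analysed by HPLC-ECD at +0.50 V; phosphate/octanesulfonate mobile phase pH 3.0 with 12% methanol. Levels in ng/g, mean ± SEM.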

Mus musculus [2] = assay: Antidepressant activity in Kunming mouse assessed as decrease in immobility duration at 40 mg/kg, po by forced swim test relative to control; format: functional; set-up: scale not given: the % may be the effect or the level left
How it was run: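 Male Kunming mice (18–20 g) given 10, 20 or 40 mg/kg orally; fluoxetine and agomelatine 20 mg/kg as references. Each mouse swam 6 min in a cylinder (25 × 15 cm) holding 10 cm of water at 25 ± 1 °C. Immobility over the last 4 min was scored by video tracking; n = 10, mean ± SEM versus vehicle.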

[3] = target: T1, Melatonin receptor type 1B (Homo sapiens, UniProt P49286); assay: Agonist activity at human MT2 receptor expressed in HEK293 cells after 24 hrs by Fluo-8 dye-based calcium assay; format: functional, cell-based
T1 sequence (P49286 whole entry): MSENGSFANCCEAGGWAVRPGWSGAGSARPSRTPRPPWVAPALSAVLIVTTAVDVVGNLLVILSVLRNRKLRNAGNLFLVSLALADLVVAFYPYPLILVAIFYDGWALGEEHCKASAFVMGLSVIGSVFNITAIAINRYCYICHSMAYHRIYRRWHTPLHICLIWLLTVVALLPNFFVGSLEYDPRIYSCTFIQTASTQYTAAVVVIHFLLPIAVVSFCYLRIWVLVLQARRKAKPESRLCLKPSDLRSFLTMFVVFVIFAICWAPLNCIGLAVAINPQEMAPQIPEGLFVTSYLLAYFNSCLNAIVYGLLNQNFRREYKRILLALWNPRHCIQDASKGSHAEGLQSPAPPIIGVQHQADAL
How it was run: (§2)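 Fluo-8 calcium flux in HEK293 cells stably expressing human MT1 or MT2, grown in DMEM + 10% FBS at 37 °C, seeded 4×10^4/well and incubated 24 h. Compounds in DMSO/HBSS at several concentrations; fluorescence read at room temperature (ex 485, em 525 nm). Triplicate wells, three independent experiments; EC50 by nonlinear regression.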

[4] = Drug metabolism in Sprague-Dawley rat plasma assessed as (2S,3S,4S,5R,6S)-3,4,5-trihydroxy-6-(5-(1-hydroxyallyl)-5'-(2-hydroxypropyl)-2'-methoxybiphenyl-2-yloxy)tetrahydro-2H-pyran-2-carboxylic acid formation at 100 mg/kg, po by UPLC-IT-TOF-MS analysis; format: ADME, organism-based; conditions: in vivo
How it was run: (§3)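 Rats (n = 6) housed in metabolic cages received 100.0 mg/kg orally; controls received 0.5% CMC-Na. Plasma, urine and faeces were collected and analyzed by LC-IT-TOF-MS on a C18 column at 30 °C. Gradient 5–100% acetonitrile with 0.05% formic acid over 18 min at 0.2 mL/min; positive and negative ion MS/MS.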

[5] = target: Melatonin receptor type 1A (Homo sapiens, UniProt P48039); assay: Agonist activity at human MT1 receptor expressed in HEK293 cells after 24 hrs by Fluo-8 dye-based calcium assay; format: functional, cell-based; how it was run: as §2
Melatonin receptor type 1A, sequence (P48039 whole entry): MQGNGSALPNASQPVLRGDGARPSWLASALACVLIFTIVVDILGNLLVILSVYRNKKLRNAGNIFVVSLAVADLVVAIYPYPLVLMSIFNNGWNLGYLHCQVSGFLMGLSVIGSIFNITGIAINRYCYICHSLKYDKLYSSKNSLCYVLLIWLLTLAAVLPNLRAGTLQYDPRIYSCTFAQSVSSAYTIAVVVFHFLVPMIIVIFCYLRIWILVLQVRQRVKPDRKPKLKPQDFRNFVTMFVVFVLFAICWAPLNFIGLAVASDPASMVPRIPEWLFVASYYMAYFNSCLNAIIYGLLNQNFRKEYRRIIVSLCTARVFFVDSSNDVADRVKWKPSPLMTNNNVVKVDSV

[6] = Drug metabolism in Sprague-Dawley rat plasma assessed as 5'-(1-hydroxyallyl)-5-propyl-2'-((2S,3R,4S,5S,6R)-3,4,5-trihydroxy-6-(hydroxymethyl)tetrahydro-2H-pyran-2-yloxy)biphenyl-2-yl hydrogen sulfate formation at 100 mg/kg, po by UPLC-IT-TOF-MS analysis; format: ADME, organism-based; conditions: in vivo; how it was run: as §3
[7] = Drug metabolism in Sprague-Dawley rat feces assessed as 5-allyl-5'-(1-hydroxyallyl)-2'-((2S,3R,4S,5S,6R)-3,4,5-trihydroxy-6-(hydroxymethyl)tetrahydro-2H-pyran-2-yloxy)biphenyl-2-yl hydrogen sulfate formation at 100 mg/kg, po by UPLC-IT-TOF-MS analysis; format: ADME, organism-based; conditions: in vivo; how it was run: as §3
[8] = Drug metabolism in Sprague-Dawley rat plasma assessed as (2S,3R,4S,5S,6R)-2-(5'-allyl-2'-hydroxy-5-(1-hydroxyallyl)biphenyl-2-yloxy)-6-(hydroxymethyl)tetrahydro-2H-pyran-3,4,5-triol formation at 100 mg/kg, po by UPLC-IT-TOF-MS analysis; format: ADME, organism-based; conditions: in vivo; how it was run: as §3
[9] = Drug metabolism in Sprague-Dawley rat feces assessed as (2S,3S,4S,5R,6S)-6-(5,5'-diallyl-2'-methoxybiphenyl-2-yloxy)-3,4,5-trihydroxytetrahydro-2H-pyran-2-carboxylic acid formation at 100 mg/kg, po by UPLC-IT-TOF-MS analysis; format: ADME, organism-based; conditions: in vivo; how it was run: as §3
[10] = Drug metabolism in Sprague-Dawley rat urine assessed as 5'-(1-hydroxyallyl)-5-propyl-2'-((2S,3R,4S,5S,6R)-3,4,5-trihydroxy-6-(hydroxymethyl)tetrahydro-2H-pyran-2-yloxy)biphenyl-2-yl hydrogen sulfate formation at 100 mg/kg, po by UPLC-IT-TOF-MS analysis; format: ADME, organism-based; conditions: in vivo
How it was run: (§4)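 Male/unspecified SD rats (n = 6) housed individually in metabolic cages, dosed orally at 100.0 mg/kg; controls given 0.5% CMC-Na orally. Plasma, urine and faeces collected. LC-IT-TOF-MS on C18 column at 30 °C, formic acid (0.05%) water/acetonitrile gradient 5–100% B over 18 min, 0.2 mL/min; positive and negative ion modes with automatic MS/MS.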

Mus musculus [11] = assay: Effect on 5-hydroxytryptamine level in Kunming mouse frontal cortex at 40 mg/kg, po treated for 7 days by HPLC-ECD analysis; format: functional, organism-based; how it was run: as §1
[12] = Drug metabolism in Sprague-Dawley rat urine assessed as 2'-hydroxy-5'-(1-hydroxyallyl)-5-propylbiphenyl-2-yl hydrogen sulfate formation at 100 mg/kg, po by UPLC-IT-TOF-MS analysis; format: ADME, organism-based; conditions: in vivo; how it was run: as §4
[13] = Drug metabolism in Sprague-Dawley rat urine assessed as (2S,3R,4S,5S,6R)-2-(5'-allyl-2'-hydroxy-5-(1-hydroxyallyl)biphenyl-2-yloxy)-6-(hydroxymethyl)tetrahydro-2H-pyran-3,4,5-triol formation at 100 mg/kg, po by UPLC-IT-TOF-MS analysis; format: ADME, organism-based; conditions: in vivo; how it was run: as §4
[14] = Drug metabolism in Sprague-Dawley rat urine assessed as 5,5'-diallylbiphenyl-2,2'-diol formation at 100 mg/kg, po by UPLC-IT-TOF-MS analysis; format: ADME, organism-based; conditions: in vivo; how it was run: as §4
[15] = Drug metabolism in Sprague-Dawley rat urine assessed as 5-allyl-5'-(1-hydroxyallyl)-2'-((2S,3R,4S,5S,6R)-3,4,5-trihydroxy-6-(hydroxymethyl)tetrahydro-2H-pyran-2-yloxy)biphenyl-2-yl hydrogen sulfate formation at 100 mg/kg, po by UPLC-IT-TOF-MS analysis; format: ADME, organism-based; conditions: in vivo; how it was run: as §4
[16] = Drug metabolism in Sprague-Dawley rat urine assessed as (2S,3S,4S,5R,6S)-6-(5'-allyl-5-(1-hydroxyallyl)-2'-((2S,3R,4S,5S,6R)-3,4,5-trihydroxy-6-(hydroxymethyl)tetrahydro-2H-pyran-2-yloxy)biphenyl-2-yloxy)-3,4,5-trihydroxytetrahydro-2H-pyran-2-carboxylic acid formation at 100 mg/kg, po by UPLC-IT-TOF-MS analysis; format: ADME, organism-based; conditions: in vivo; how it was run: as §4
Mus musculus [17] = assay: Increase in norepinephrine level in Kunming mouse frontal cortex at 40 mg/kg, po treated for 7 days by HPLC-ECD analysis; format: functional, organism-based; how it was run: as §1

C=CCc1ccc(O)c(-c2cc(CC=C)ccc2O[C@@H]2O[C@H](CO)[C@@H](O)[C@H](O)[C@H]2O)c1
Activity (Mus musculus [1]): Active | Activity (Mus musculus [2]): 37.66% | EC50 [3]: 383 µM | Drug metabolism [4]: Metabolite_Notdetected | EC50 [5]: 397 µM | Drug metabolism [6]: Metabolite_Notdetected | Drug metabolism [7]: Metabolite_Detected | Drug metabolism [8]: Metabolite_Notdetected | Drug metabolism [9]: Metabolite_Notdetected | Drug metabolism [10]: Metabolite_Notdetected | Activity (Mus musculus [11]): inactive | Drug metabolism [12]: Metabolite_Notdetected | Drug metabolism [13]: Metabolite_Detected | Drug metabolism [14]: Metabolite_Detected | Drug metabolism [15]: Metabolite_Notdetected | Drug metabolism [16]: Metabolite_Detected | Activity (Mus musculus [17]): Active
